Test [1] concerns the target Dual specificity protein phosphatase 3 (Homo sapiens) (UniProt P51452). As to the kind of experiment: Inhibition of VHR (unknown origin) assessed as inhibition rate at 90 uM.
Test [2] concerns the target Tyrosine-protein phosphatase non-receptor type 6 (Homo sapiens) (UniProt P29350). Description: Inhibition of SHP1 (unknown origin) assessed as inhibition rate at 90 uM.
The target of test [3] is T1, Tyrosine-protein phosphatase non-receptor type 11 (Homo sapiens) (UniProt Q06124).
T1 sequence (whole entry): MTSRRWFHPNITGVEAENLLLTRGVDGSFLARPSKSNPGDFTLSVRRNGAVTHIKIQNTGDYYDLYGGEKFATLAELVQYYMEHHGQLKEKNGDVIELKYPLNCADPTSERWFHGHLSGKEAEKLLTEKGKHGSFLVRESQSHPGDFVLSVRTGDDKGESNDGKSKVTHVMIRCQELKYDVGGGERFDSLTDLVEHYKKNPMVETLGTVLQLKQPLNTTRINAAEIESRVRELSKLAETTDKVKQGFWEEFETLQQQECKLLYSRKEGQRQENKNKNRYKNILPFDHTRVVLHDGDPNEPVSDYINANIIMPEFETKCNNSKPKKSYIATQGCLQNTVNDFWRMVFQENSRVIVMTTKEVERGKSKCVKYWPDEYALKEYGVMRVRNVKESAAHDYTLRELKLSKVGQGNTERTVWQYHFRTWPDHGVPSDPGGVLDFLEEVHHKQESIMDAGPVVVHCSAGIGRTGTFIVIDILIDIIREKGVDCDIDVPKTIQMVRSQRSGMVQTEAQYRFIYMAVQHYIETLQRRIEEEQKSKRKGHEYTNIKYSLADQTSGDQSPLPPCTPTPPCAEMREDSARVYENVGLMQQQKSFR
As to the kind of experiment: Inhibition of SHP2 (unknown origin) assessed as inhibition rate at 90 uM.

In a further test the test system is HepG2. As to the kind of experiment: Induction of Akt phosphorylation in insulin-stimulated human HepG2 cells assessed as pAkt/Akt ratio at 50 uM after 5 mins by western blotting analysis relative to control. The format is functional. The essentials: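 HepG2 cells were treated with compound at 50 µM, then stimulated with insulin. pAkt was assessed by western blotting at 0 and 5 min after insulin. DMSO served as the negative control and sodium orthovanadate (200 µM) as the positive control. Values are expressed relative to control.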

For test [4], the target named is T2, Tyrosine-protein phosphatase non-receptor type 1 (Homo sapiens, UniProt P18031).
T2 sequence (P18031 whole entry): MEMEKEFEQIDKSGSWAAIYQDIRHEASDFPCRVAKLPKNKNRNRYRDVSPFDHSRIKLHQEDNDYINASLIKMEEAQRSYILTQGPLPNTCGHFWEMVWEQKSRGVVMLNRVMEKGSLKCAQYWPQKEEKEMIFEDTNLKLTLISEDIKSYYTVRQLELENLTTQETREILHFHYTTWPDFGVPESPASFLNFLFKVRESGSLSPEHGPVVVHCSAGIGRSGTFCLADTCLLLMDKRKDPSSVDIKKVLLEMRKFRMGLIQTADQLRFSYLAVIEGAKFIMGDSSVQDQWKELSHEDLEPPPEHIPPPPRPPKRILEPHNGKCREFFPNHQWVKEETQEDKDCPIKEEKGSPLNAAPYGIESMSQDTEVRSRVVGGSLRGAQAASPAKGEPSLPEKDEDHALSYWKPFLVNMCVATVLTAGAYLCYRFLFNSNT
Description: Inhibition of PTP1B (unknown origin). The essentials:
(§1)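 PTP1B enzymatic assay with RK-682 as the positive control. For the single-point screen, compounds were tested at a final 100 µM. For dose–response, inhibition was measured over a range of compound concentrations, and IC50 was obtained by regression analysis.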

In test [5] the target is T2, Tyrosine-protein phosphatase non-receptor type 1. Description: Non-competitive inhibition of PTP1B (unknown origin) assessed as hydrolysis of para-nitrophenylphosphate by Lineweaver-Burk plot. The essentials:
(§2)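 Kinetic study of PTP1B varying both compound and p-nitrophenylphosphate substrate concentrations. Mode was read from Lineweaver–Burk plots. Slopes from those plots were replotted against compound concentration (secondary plot), and Ki was calculated from that plot.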

Test [6] addresses T3, Tyrosine-protein phosphatase non-receptor type 2 (Homo sapiens) (UniProt P17706).
T3 sequence (whole entry): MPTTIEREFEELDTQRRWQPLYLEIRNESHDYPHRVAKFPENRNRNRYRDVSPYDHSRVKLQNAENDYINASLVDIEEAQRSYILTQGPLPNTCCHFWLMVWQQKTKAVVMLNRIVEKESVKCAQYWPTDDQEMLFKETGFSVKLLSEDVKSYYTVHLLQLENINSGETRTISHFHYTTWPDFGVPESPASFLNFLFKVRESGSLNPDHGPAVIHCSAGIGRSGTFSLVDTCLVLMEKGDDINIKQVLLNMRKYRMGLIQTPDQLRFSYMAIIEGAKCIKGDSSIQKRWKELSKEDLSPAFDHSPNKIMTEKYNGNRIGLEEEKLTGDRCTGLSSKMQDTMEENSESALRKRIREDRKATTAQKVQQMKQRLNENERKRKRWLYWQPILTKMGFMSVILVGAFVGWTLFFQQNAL
As to the kind of experiment: Inhibition of TCPTP (unknown origin) assessed as inhibition rate at 90 uM.

For test [7], the target named is T4, Tyrosine-protein phosphatase non-receptor type 1 (Homo sapiens) (UniProt P18031).
T4 sequence (whole entry): T2 sequence (P18031 whole entry)
Particulars: 90 uM.

Test [8] is filed under the species Homo sapiens. Description: Ratio of inhibition rate for PTP1B (unknown origin) at 75 uM to inhibition rate for TCPTP (unknown origin) at 75 uM.
For test [9], the species on record is Homo sapiens. Description: Ratio of inhibition rate for PTP1B (unknown origin) at 75 uM to inhibition rate for VHR (unknown origin) at 75 uM.
The species named for test [10] is Homo sapiens. Description: Ratio of inhibition rate for PTP1B (unknown origin) at 75 uM to inhibition rate for SHP1 (unknown origin) at 75 uM.
The species entered for test [11] is Homo sapiens. Description: Ratio of inhibition rate for PTP1B (unknown origin) at 75 uM to inhibition rate for SHP2 (unknown origin) at 75 uM.
Test [12] addresses T2, Tyrosine-protein phosphatase non-receptor type 1. Description: Competitive inhibition of PTP1B (unknown origin) assessed as hydrolysis of para-nitrophenylphosphate by Lineweaver-Burk plot. Summed up: as §2
In test [13] the target is T4, Tyrosine-protein phosphatase non-receptor type 1 (Homo sapiens). Description: Inhibition of PTP1B (unknown origin) assessed as inhibition rate at 75 uM.
Test [14] has as its target T3, Tyrosine-protein phosphatase non-receptor type 2 (Homo sapiens). Description: Inhibition of TCPTP (unknown origin) assessed as inhibition rate at 75 uM.
Test [15] concerns the target Dual specificity protein phosphatase 3 (Homo sapiens) (UniProt P51452). Description: Inhibition of VHR (unknown origin) assessed as inhibition rate at 75 uM.
Test [16] deals with Tyrosine-protein phosphatase non-receptor type 6 (Homo sapiens) (UniProt P29350). As to the kind of experiment: Inhibition of SHP1 (unknown origin) assessed as inhibition rate at 75 uM.
Test [17] has as its target T1, Tyrosine-protein phosphatase non-receptor type 11 (Homo sapiens). Description: Inhibition of SHP2 (unknown origin) assessed as inhibition rate at 75 uM.
The species entered for test [18] is Homo sapiens. Description: Ratio of inhibition rate for PTP1B (unknown origin) at 75 uM to inhibition rate for TCPTP (unknown origin) at 100 uM.
For test [19], the species on record is Homo sapiens. As to the kind of experiment: Ratio of inhibition rate for PTP1B (unknown origin) at 75 uM to inhibition rate for VHR (unknown origin) at 100 uM.
The species named for test [20] is Homo sapiens. As to the kind of experiment: Ratio of inhibition rate for PTP1B (unknown origin) at 75 uM to inhibition rate for SHP1 (unknown origin) at 100 uM.
The species named for test [21] is Homo sapiens. As to the kind of experiment: Ratio of inhibition rate for PTP1B (unknown origin) at 75 uM to inhibition rate for SHP2 (unknown origin) at 100 uM.
Test [22] concerns the target T4, Tyrosine-protein phosphatase non-receptor type 1 (Homo sapiens). Description: Inhibition of PTP1B (unknown origin) assessed as inhibition rate at 100 uM. The essentials: as §1
Test [23] addresses T3, Tyrosine-protein phosphatase non-receptor type 2 (Homo sapiens). As to the kind of experiment: Inhibition of TCPTP (unknown origin) assessed as inhibition rate at 100 uM.
The target of test [24] is Dual specificity protein phosphatase 3 (Homo sapiens) (UniProt P51452). Description: Inhibition of VHR (unknown origin) assessed as inhibition rate at 100 uM.
In test [25] the target is Tyrosine-protein phosphatase non-receptor type 6 (Homo sapiens) (UniProt P29350). As to the kind of experiment: Inhibition of SHP1 (unknown origin) assessed as inhibition rate at 100 uM.
The target in test [26] is T1, Tyrosine-protein phosphatase non-receptor type 11 (Homo sapiens). As to the kind of experiment: Inhibition of SHP2 (unknown origin) assessed as inhibition rate at 100 uM.

Dual specificity protein phosphatase 3 (Homo sapiens), sequence (P51452 whole entry, looked up): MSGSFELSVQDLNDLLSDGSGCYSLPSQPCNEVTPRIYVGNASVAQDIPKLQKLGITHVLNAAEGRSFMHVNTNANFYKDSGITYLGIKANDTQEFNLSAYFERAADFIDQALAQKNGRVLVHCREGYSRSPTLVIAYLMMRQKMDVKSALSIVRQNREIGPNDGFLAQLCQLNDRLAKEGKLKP
Tyrosine-protein phosphatase non-receptor type 6 (Homo sapiens), sequence (P29350 whole entry): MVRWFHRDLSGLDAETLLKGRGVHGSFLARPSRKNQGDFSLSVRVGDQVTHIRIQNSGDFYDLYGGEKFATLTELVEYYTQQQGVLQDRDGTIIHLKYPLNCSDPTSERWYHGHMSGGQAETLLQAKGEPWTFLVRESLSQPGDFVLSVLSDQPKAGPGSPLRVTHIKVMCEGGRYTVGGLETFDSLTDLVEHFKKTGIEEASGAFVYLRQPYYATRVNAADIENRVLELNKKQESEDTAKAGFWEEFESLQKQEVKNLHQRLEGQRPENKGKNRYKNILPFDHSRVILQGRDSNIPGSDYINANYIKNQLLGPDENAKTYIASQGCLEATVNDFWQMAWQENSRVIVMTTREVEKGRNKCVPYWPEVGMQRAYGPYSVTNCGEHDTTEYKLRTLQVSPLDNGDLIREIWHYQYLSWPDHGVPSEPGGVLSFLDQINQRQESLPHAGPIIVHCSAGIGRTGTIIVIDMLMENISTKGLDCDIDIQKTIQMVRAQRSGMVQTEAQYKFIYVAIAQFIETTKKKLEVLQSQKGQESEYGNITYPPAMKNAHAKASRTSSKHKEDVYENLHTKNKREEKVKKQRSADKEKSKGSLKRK

The term inhibition denotes the change of the read-out against control, counted positive when it falls. One may read the IC50 as the concentration at which inhibition is half-maximal. A word on the Ki: it is the equilibrium dissociation constant of an inhibitor or competing ligand from its target. In the case of `CC(=O)Oc1cc2nccc3c4ccccc4n(c1=O)c23`, the inhibition in [1] is 46%; in test [2], 30.2%; in [3], 23%; in [6], 22.1%; in test [7], 90.3%. Also, in the test with HepG2, the pAkt/Akt ratio is 2.1. The molecule also returned an IC50 in [4] of 28.9 µM. In addition, in [5], the Ki worked out at 18.4 µM.

Consider `Cn1ccc2c3n(c(=O)c(=O)cc1-3)c1ccccc21`, for which the Ratio in the test listed under Homo sapiens [8] worked out at 3.2; in the test filed under Homo sapiens [9], 4.4; in the test filed under Homo sapiens [10] it was 6.9; in the test listed under Homo sapiens [11], 5.6. The pAkt/Akt ratio in the test with HepG2 is given as 2.4. Further, in [4], 19.8 µM corresponded to half-maximal inhibition (IC50). For the same molecule, the Ki in [12] came out at 7.07 µM. The inhibition in [13] came out at 91.4%; in test [14] it was 29%; in test [15], 20.6%; in test [16], 13.2%; in test [17], 16.3%.

On to `CCc1c2n(C)ccc3c-2n(c(=O)c1=O)c1ccccc31`, for which the Ratio in the test filed under Homo sapiens [18] is 2.3; in the test filed under Homo sapiens [19] it was 4.6; in the test filed under Homo sapiens [20], 4.4; in the test filed under Homo sapiens [21], 3.6. The pAkt/Akt ratio in the test with HepG2 was 1.2. The molecule further came in with an IC50 in test [4] of 27.8 µM. In test [5], the Ki came out at 20 µM. Moreover, the inhibition in [22] is 91%; in test [23], 40%; in test [24] it was 19.7%; in [25], 20.6%; in test [26] it was 25%.

Take `Cc1c2n(C)ccc3c-2n(c(=O)c1=O)c1ccccc31`: the Ratio in the test filed under Homo sapiens [8] is 1.9; in the test filed under Homo sapiens [9], 3.5; in the test listed under Homo sapiens [10], 3.8; in the test listed under Homo sapiens [11], 3.8. In [4], this molecule registered an IC50 of 24.7 µM. Further, the Ki in test [5] worked out at 19.9 µM. Moreover, the inhibition in [13] stood at 92.1%; in test [14] it was 49.7%; in [15], 26.5%; in test [16], 24.4%; in [17], 23.3%.

With `COc1ccc2c3ccn(C)c4cc(=O)c(=O)n(c3-4)c2c1`, the Ratio in the test listed under Homo sapiens [18] was 6.3; in the test listed under Homo sapiens [19], 1.5; in the test listed under Homo sapiens [20] it was 3.3; in the test listed under Homo sapiens [21], 2.1. Also, the pAkt/Akt ratio with HepG2 turned out to be 1.8. In test [4], this molecule registered an IC50 of 19.2 µM. Moreover, the Ki in [5] amounted to 12.9 µM. Besides, the inhibition in [22] is 93.8%; in test [23], 15%; in test [24] it was 61.4%; in [25], 28.7%; in test [26], 44.4%.

`COc1cc2nccc3c4ccccc4n(c1=O)c23` [5-METHOXYCANTHINONE]: the Ratio in the test filed under Homo sapiens [8] is 1.9; in the test filed under Homo sapiens [9], 3.3; in the test filed under Homo sapiens [10], 4; in the test filed under Homo sapiens [11], 5. Also, the pAkt/Akt ratio in the test on HepG2 turned out to be 1.3. In test [4], this molecule gave a 50% inhibitory concentration (IC50) of 20.3 µM. The Ki in [5] was 10.3 µM. Moreover, the inhibition in test [13] turned out to be 91%; in [14], 48.4%; in test [15], 27.5%; in test [16] it was 22.8%; in [17], 18.3%.

Values taken from ChEMBL document CHEMBL3400011, “Canthinone alkaloids are novel protein tyrosine phosphatase 1B inhibitors” (Bioorg Med Chem Lett, 2015).
